Laboratory results: ChEMBL document CHEMBL3259756 (J Nat Prod, 2014)

Legend:
[1] = Cytotoxicity against wild type human Saos2 cells assessed as cell mortality at 0.1 to 5 ug/mL after 4 hrs by trypan blue staining-based flow cytometric analysis; conditions: saos-2, 4 h
How it was run: (§1)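 Trypan blue exclusion read by flow cytometry. Cells exposed to voacamine at 0.1, 1.0 or 5.0 μg/mL (in DMSO; DMSO-only cultures as extra control) for 4 or 24 h, resuspended in ice-cold PBS, stained with trypan blue (final 0.8 μM) and analysed at once; % dead cells. Three independent experiments, mean ± SD.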

[2] = Cytotoxicity against doxorubicin-resistant human Saos2 cells assessed as cell mortality at 0.1 to 5 ug/mL after 4 hrs by trypan blue staining-based flow cytometric analysis; conditions: saos-2, 4 h; how it was run: as §1
[3] = Cytotoxicity against P-gp-deficient human Me30966 cells assessed as cell mortality at 0.1 to 5 ug/mL after 4 hrs by trypan blue staining-based flow cytometric analysis; format: ADME; how it was run: as §1
[4] = Cytotoxicity against wild type human Saos2 cells assessed as cell mortality at 5 ug/mL after 24 hrs by trypan blue staining-based flow cytometric analysis; conditions: saos-2, 24 h; how it was run: as §1
[5] = Cytotoxicity against doxorubicin-resistant human Saos2 cells assessed as cell mortality at 5 ug/mL after 24 hrs by trypan blue staining-based flow cytometric analysis; conditions: saos-2, 24 h; how it was run: as §1
[6] = Cytotoxicity against P-gp-deficient human Me30966 cells assessed as cell mortality at 5 ug/mL after 24 hrs by trypan blue staining-based flow cytometric analysis; format: ADME; how it was run: as §1
[7] = Cytotoxicity against human AG1522 cells assessed as cell mortality at 5 ug/mL after 24 hrs by trypan blue staining-based flow cytometric analysis; how it was run: as §1
[8] = Cytotoxicity against human AG1522 cells assessed as cell mortality at 0.1 to 5 ug/mL after 4 hrs by trypan blue staining-based flow cytometric analysis; how it was run: as §1
[9] = molecular target: T1, ATP-dependent translocase ABCB1 (Homo sapiens, UniProt P08183); assay: Inhibition of p-gp in doxorubicin-resistant human Saos2 cells assessed as increase in doxorubicin uptake at 1 ug/mL after 3 hrs by flow cytometric analysis; format: cell-based; conditions: saos-2, 3 h
How it was run: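 Doxorubicin accumulation by flow cytometry. Osteosarcoma or melanoma cells exposed for 3 h to doxorubicin 1.0 μg/mL alone, with voacamine 1.0 μg/mL, or with cyclosporin A 5.0 μM (control). Cells detached with EDTA/trypsin (10^6 cells/mL), resuspended in ice-cold PBS, 488 nm excitation. Three independent experiments, mean ± SD.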

[10] = molecular target: T1, ATP-dependent translocase ABCB1; assay: Inhibition of p-gp in doxorubicin-resistant human Saos2 cells assessed as increase in intracellular doxorubicin retention at 1 ug/mL after 2 hrs by flow cytometric analysis; format: cell-based; conditions: saos-2, 2 h
How it was run: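 Efflux by flow cytometry. Cells loaded 1 h with 1.0 μg/mL doxorubicin, washed in PBS, then reincubated 2 h at 37 °C in drug-free medium with or without voacamine (1.0 μg/mL) or cyclosporin A (5.0 μM). Detached, resuspended in ice-cold PBS, analysed for retained doxorubicin fluorescence. Three independent experiments, mean ± SD.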

[11] = molecular target: T1, ATP-dependent translocase ABCB1; assay: Inhibition of p-gp in doxorubicin-resistant human Saos2 cells assessed as intracellular doxorubicin distribution in nuclei at 1 ug/mL after 2 to 3 hrs by laser scanning confocal microscopic analysis; format: cell-based; conditions: saos-2
How it was run: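 Living SAOS-2-DX cells, with SAOS-2-WT for reference, treated with doxorubicin alone or with voacamine or cyclosporin A as in the flow cytometry uptake/efflux protocol. Intracellular, including nuclear, doxorubicin fluorescence located by laser scanning confocal microscopy.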

[12] = Cytotoxicity against doxorubicin-resistant human Saos2 cells assessed as effect on cell survival up to 1 ug/mL after 72 hrs by MTT assay; format: cell-based; conditions: saos-2, 72 h
How it was run: (§2)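 MTT survival assay. Cells seeded 24 h beforehand (1 × 10^4 SAOS-2-DX or 5 × 10^3 Me30966 per well). Voacamine 0.5 or 1.0 μg/mL given alone or 30 min before doxorubicin (Me30966: 0.1 or 0.5 μg/mL; SAOS-2-DX: 0.5 or 1.0 μg/mL). Read at 24 h for Me30966 and 72 h for SAOS-2-DX. Three independent experiments, mean ± SD.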

P-gp (ABCB1) = P-gp (ABCB1) (Homo sapiens, UniProt P08183); assay: Inhibition of p-gp in doxorubicin-resistant human Saos2 cells assessed as potentiation of doxorubicin-induced cytotoxicity by measuring cell survival at 1 ug/mL pretreated for 30 mins followed by 0.5 ug/mL doxorubicin addition measured after 72 hrs by MTT assay relative to doxorubicin-treated cell; format: cell-based, SAOS-2; conditions: probe doxorubicin, read-out: Survival; how it was run: as §2
[13] = molecular target: T1, ATP-dependent translocase ABCB1; assay: Inhibition of p-gp in doxorubicin-resistant human Saos2 cells assessed as potentiation of doxorubicin-induced cytotoxicity by measuring cell survival at 0.5 ug/mL pretreated for 30 mins followed by 0.5 ug/mL doxorubicin addition measured after 72 hrs by MTT assay relative to doxorubicin-treated cell; format: cell-based; conditions: saos-2, 72 h; how it was run: as §2
[14] = molecular target: T1, ATP-dependent translocase ABCB1; assay: Inhibition of p-gp in doxorubicin-resistant human Saos2 cells assessed as potentiation of doxorubicin-induced cytotoxicity by measuring cell survival at 0.5 ug/mL pretreated for 30 mins followed by 1 ug/mL doxorubicin addition measured after 72 hrs by MTT assay relative to doxorubicin-treated cell; format: cell-based; conditions: saos-2, 72 h; how it was run: as §2
[15] = molecular target: T1, ATP-dependent translocase ABCB1; assay: Inhibition of p-gp in doxorubicin-resistant human Saos2 cells assessed as potentiation of doxorubicin-induced cytotoxicity by measuring cell survival at 1 ug/mL pretreated for 30 mins followed by 1 ug/mL doxorubicin addition measured after 72 hrs by MTT assay relative to doxorubicin-treated cell; format: cell-based; conditions: saos-2, 72 h; how it was run: as §2
[16] = Cytotoxicity against P-gp-deficient human Me30966 cells assessed as effect on cell survival at 0.5 to 1 ug/mL pretreated for 30 mins followed by 1 ug/mL doxorubicin addition measured after 24 hrs by MTT assay relative to doxorubicin-treated cell; format: ADME, cell-based
[17] = Cytotoxicity against doxorubicin-resistant human Saos2 cells assessed as induction of morphological changes at 1 ug/mL by phase contrast microscopic analysis; format: cell-based; conditions: saos-2
How it was run: (§3)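 Monolayers viewed by phase contrast microscopy against untreated controls. SAOS-2-DX given 1.0 μg/mL voacamine plus 1.0 μg/mL doxorubicin; Me30966 given 1.0 μg/mL voacamine plus 0.5 μg/mL doxorubicin.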

[18] = Cytotoxicity against P-gp-deficient human Me30966 cells assessed as induction of morphological changes at 1 ug/mL by phase contrast microscopic analysis; format: ADME, cell-based; how it was run: as §3
[19] = molecular target: T1, ATP-dependent translocase ABCB1; assay: Inhibition of p-gp in doxorubicin-resistant human Saos2 cells assessed as potentiation of 1 ug/mL doxorubicin-induced cytotoxicity by measuring induction of morphological changes at 1 ug/mL by phase contrast microscopic analysis; format: cell-based; conditions: saos-2; how it was run: as §3

T1 sequence (P08183 whole entry): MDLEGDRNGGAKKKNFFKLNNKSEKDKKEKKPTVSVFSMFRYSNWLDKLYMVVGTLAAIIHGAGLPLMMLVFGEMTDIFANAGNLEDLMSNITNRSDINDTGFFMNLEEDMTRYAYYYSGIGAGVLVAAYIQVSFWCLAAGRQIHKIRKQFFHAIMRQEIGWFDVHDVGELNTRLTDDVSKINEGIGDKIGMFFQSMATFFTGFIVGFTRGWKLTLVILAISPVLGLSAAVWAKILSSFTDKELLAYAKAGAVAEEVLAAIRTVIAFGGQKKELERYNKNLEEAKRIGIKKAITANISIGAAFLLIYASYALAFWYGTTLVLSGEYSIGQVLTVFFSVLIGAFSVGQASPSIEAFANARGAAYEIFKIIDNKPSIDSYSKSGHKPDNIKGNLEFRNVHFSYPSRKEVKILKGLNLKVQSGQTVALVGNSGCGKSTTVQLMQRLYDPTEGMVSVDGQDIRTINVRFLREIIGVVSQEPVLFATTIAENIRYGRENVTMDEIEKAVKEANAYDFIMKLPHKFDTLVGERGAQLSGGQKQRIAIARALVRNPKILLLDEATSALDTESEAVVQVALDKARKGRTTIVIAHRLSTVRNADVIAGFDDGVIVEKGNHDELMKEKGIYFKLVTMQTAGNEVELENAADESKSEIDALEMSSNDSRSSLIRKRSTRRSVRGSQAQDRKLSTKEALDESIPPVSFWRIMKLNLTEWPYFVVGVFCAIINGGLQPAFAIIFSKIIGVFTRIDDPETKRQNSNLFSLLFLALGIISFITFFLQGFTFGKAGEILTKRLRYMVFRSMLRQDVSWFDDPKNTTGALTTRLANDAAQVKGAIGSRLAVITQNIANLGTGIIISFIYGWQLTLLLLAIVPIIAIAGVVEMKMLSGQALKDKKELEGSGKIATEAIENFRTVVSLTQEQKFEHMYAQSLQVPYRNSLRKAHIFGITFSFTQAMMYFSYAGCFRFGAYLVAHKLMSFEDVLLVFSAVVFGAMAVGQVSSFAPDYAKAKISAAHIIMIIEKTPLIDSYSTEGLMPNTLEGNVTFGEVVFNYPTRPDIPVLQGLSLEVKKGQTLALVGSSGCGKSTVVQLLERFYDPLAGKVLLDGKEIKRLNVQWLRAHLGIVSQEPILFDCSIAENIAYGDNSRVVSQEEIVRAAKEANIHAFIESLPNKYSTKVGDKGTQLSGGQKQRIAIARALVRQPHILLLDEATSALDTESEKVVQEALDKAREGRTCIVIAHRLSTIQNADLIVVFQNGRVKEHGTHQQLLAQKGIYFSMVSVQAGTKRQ
Chain of P-gp (ABCB1) (P08183 whole entry): as above

CC=C1CN(C)C2Cc3c([nH]c4ccccc34)C(c3cc4[nH]c5c(c4cc3OC)CCN3CC4CC(CC)C3C5(C(=O)OC)C4)CC1C2C(=O)OC (stereo not given) [VOACAMINE]
Toxic: Activity [4] | Activity [5] | Activity [6] | Activity [7]
Active: inhibition (INH) [9] | inhibition (INH) [10] | inhibition (INH) [11] | inhibition (INH) [13] | inhibition (INH) [14] | inhibition (INH) [15] | inhibition (INH) [19]
Non-toxic: Activity [1] | Activity [2] | Activity [3] | Activity [8] | Activity [12] | Activity [16] | Activity [17] | Activity [18]
50%: viability at 72 h, 1 ug/mL (P-gp (ABCB1))
